Measurements published in article PMC3155308 (The EMBO Journal, 2011).
Positions count from the first letter of the chain named. “Also recorded” adds a separate entry of the source. Each block holds one molecule with its values, some of them ahead of it. Where no end group is shown, it is not given here.

Tests used:
[1] = system: myosin-X MyTH4–FERM cassette / microtubules; experiment: Competition microtubule co-sedimentation of MyTH4–FERM cassette; format: binding, human; settings: Myo-X 4 μM; integrin β5 peptide 0, 4, 20 and 40 μM; three independent measurements
[2] = system: myosin-X MyTH4–FERM cassette; experiment: Pull-down with GST-fused integrin β5 cytoplasmic tail; format: binding, human; settings: GST-fused integrin β5 (743–799), Myo-X 10 μM
How it was run: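 MyTH4–FERM cassette (10 μM) was pulled down on glutathione-Sepharose at 4°C by GST-fused human integrin β5 cytoplasmic tail (743–799), with DCC P3 peptide at 0, 10, 50 or 100 μM. Eluates were run on SDS–PAGE. Bound cassette was expressed relative to the no-DCC sample, from three independent measurements.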

DCC [3] = experiment: Co-immunoprecipitation of DCC with myc-tagged myosin-X MyTH4–FERM; format: cell-based; settings: HEK293T cells, anti-myc antibody, immunoblot
[4] = target: T1, myosin-X MyTH4–FERM cassette K1647D/K1650D (human, UniProt Q9HD67 1486-2058, Δ20 deletion (residues 1872–1891) | K1647D | K1650D); experiment: pull-down
T1 sequence (looked up): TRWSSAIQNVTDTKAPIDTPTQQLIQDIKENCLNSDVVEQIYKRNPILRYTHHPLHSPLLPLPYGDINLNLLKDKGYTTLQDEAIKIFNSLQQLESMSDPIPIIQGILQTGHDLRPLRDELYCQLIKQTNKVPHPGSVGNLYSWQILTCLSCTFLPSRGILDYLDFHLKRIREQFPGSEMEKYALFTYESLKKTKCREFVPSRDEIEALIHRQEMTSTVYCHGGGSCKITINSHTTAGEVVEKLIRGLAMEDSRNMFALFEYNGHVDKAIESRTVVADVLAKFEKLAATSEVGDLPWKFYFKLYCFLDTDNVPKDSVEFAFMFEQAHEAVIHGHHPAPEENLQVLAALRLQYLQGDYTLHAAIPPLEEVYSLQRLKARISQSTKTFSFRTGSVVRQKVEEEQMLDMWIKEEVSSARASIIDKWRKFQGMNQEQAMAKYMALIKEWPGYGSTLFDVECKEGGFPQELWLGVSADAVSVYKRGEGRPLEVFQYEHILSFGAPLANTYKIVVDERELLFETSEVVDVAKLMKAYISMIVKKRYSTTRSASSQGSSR

[5] = target: T2, myosin-X MyTH4–FERM cassette F2002K (human, UniProt Q9HD67 1486-2058, Δ20 deletion (residues 1872–1891) | F2002K); experiment: pull-down
T2 sequence (looked up): T1 sequence (looked up) with D162K, D165K, F497K

[6] = system: myosin-X MyTH4–FERM cassette; experiment: Pull-down with GST-fused C-terminal tail peptides of α- and β-tubulins; format: binding, human; settings: SDS–PAGE
How it was run: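 Purified MyTH4–FERM cassette was mixed with GST-fused α1A-tubulin (399–451) or β2B-tubulin (390–445) tail peptide in 20 mM Tris–HCl pH 8.0, 50 mM NaCl, 1 mM DTT at 4°C for 30 min. Glutathione-Sepharose was then added for 10 min at 4°C, with five washes. Elution used 20 mM glutathione in 50 mM Tris–HCl pH 8.0 with 150 mM NaCl, then SDS–PAGE.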

DCC [7] = settings: yeast two-hybrid; ref Zhu et al, 2007; cited from earlier work
microtubules = settings: ref Weber et al, 2004; cited from earlier work
[8] = Analytical ultracentrifugation; format: physicochemical; settings: AUC, mono-modal peak
How it was run: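 Sedimentation velocity at 20°C and 25 000 r.p.m. Purified protein was in 20 mM Tris (pH 8.5), 150 mM NaCl and 5 mM DTT, at 1 mg/ml (14 μM). Sedimentation data were fitted to obtain the species distribution.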

[9] = system: myosin-X MyTH4–FERM cassette; experiment: Gel filtration and AUC of cassette–DCC P3 complex; format: binding, human; settings: through the MyTH4–FERM cassette
[10] = system: C-terminal acidic tail peptide of β2B-tubulin; experiment: Pull-down of wild-type and mutated MyTH4–FERM cassettes with GST-tubulin tail; format: binding; settings: SDS–PAGE
How it was run: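 Human myosin-X MyTH4–FERM cassette (wild type or site-directed mutants) was expressed in E. coli BL21Star(DE3) at 20°C with 0.1 mM IPTG. It was Ni-NTA purified, then His-tag cleaved with HRV3C, then run over cation exchange and gel filtration. GST bait was human DCC 1390–1447 or β2B-tubulin 390–445. Cassette and bait were mixed with glutathione-Sepharose at 4°C, washed, and eluates resolved by SDS–PAGE.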

B1: myc–MyTH4–FERM(ΔC): residues 1486–1954, lacks subdomain C of the FERM domain (protein)
chain: TRWSSAIQNVTDTKAPIDTPTQQLIQDIKENCLNSDVVEQIYKRNPILRYTHHPLHSPLLPLPYGDINLNLLKDKGYTTLQDEAIKIFNSLQQLESMSDPIPIIQGILQTGHDLRPLRDELYCQLIKQTNKVPHPGSVGNLYSWQILTCLSCTFLPSRGILKYLKFHLKRIREQFPGSEMEKYALFTYESLKKTKCREFVPSRDEIEALIHRQEMTSTVYCHGGGSCKITINSHTTAGEVVEKLIRGLAMEDSRNMFALFEYNGHVDKAIESRTVVADVLAKFEKLAATSEVGDLPWKFYFKLYCFLDTDNVPKDSVEFAFMFEQAHEAVIHGHHPAPEENLQVLAALRLQYLQGDYTLHAAIPPLEEVYSLQRLKARISQSTKTFTPCERLEKRRTSFLEGTLRRSFRTGSVVRQKVEEEQMLDMWIKEEVSSARASIIDKWRKFQGMNQEQAMAKYMALIKEWPGYG
modifications: left off: myc, end not stated, kept
co-immunoprecipitation of DCC (DCC [3]): no interaction

B3: GST-fused β2B-tubulin C-terminal acidic tail peptide (390–445) (peptide, UniProt Q9BVA1 390-445, looked up)
chain: RRKAFLHWYTGEGMDEMEFTEAESNMNDLVSEYQQYQDATADEQGEFEEEEGEDEA
modifications: also: GST-fused (side not given here)
binding result [5]: binds

More lines, main results first:

interference with microtubule binding by integrin β5 [1]: interfere with microtubule binding
binding of integrin β5 cytoplasmic peptide [2]: showed binding
Molecule: integrin β5 cytoplasmic peptide: integrin β5 cytoplasmic tail (residues 743–799) ({GST}-KLLVTIHDRREFAKFQSERSRARYEMASNPLYRKPISTHTVDFTFNKFNKSYNGTVD; not fully specified)

binding result [4]: binds
B2: GST-fused DCC P3 peptide (residues 1390–1447) (peptide, UniProt P43146 1390-1447, looked up)
chain: ARSPLLPVSVPTAPEVSEESHKPTEDSANVYEQDDLSEQMASLEGLMKQLNAITGSAF

binding to α- and β-tubulin acidic tails [6]: binds both α- and β-tubulin acidic tails
binding to β2B-tubulin C-terminal tail peptide [10]: shows binding
B4: MyTH4–FERM cassette (protein)
chain: T1 sequence (looked up) with D162K, D165K
modifications: left off: His6, N-terminal, cleaved
DCC binding in two-hybrid assay (DCC [7]): sufficient for DCC and neogenin binding; also recorded: full DCC-binding affinity
microtubule association (microtubules): sufficient to confer microtubule association
association state in solution [8]: monomer
cargo-mediated dimerization of myosin-X [9]: no cargo-mediated dimerization was observed
